Screening data (PubChem BioAssay)
NS3 helicase inh – inhibitors of HCV NS3 helicase, primary screen, biochemical, Cy5 molecular beacon fluorescence; Hepatitis C virus NS3 helicase; NS3 helicase DNA unwinding; inhibition, % at 10.9 µM; actives 0.56% (n = 290,000);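 active = inhibition above the mean of all tested compounds plus 3 SD, set per campaign, cut at about 35% in these data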;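 note: 0% = DMSO wells and 100% = thioflavine S control wells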
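Test system: hepatitis C virus NS3 helicase domain fragment enzyme. Also added: annealed dual-labelled DNA beacon duplex, ATP-started. Timing: 60 min unwinding reaction at 25 °C after ATP addition. Technique: Cy5 fluorescence. Measure: % inhibition of unwinding.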
PP1 inh – PP1-alpha phosphatase inhibitors, primary screen, counter-screen for PP5 inhibitor project, biochemical, fluorescence, OMFP substrate, single point | Serine/threonine-protein phosphatase PP1-alpha catalytic subunit (Homo sapiens), P62136 | purified PP1alpha | inhibition, % at 6.7 µM | actives 0.9% (n = 320,000) | AID 2235, 2010;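 active = inhibition above the mean inhibition of all tested compounds plus 3 SD, computed separately for each screening campaign, cut at about 15% in these data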
Target sequence (P62136 whole entry, looked up): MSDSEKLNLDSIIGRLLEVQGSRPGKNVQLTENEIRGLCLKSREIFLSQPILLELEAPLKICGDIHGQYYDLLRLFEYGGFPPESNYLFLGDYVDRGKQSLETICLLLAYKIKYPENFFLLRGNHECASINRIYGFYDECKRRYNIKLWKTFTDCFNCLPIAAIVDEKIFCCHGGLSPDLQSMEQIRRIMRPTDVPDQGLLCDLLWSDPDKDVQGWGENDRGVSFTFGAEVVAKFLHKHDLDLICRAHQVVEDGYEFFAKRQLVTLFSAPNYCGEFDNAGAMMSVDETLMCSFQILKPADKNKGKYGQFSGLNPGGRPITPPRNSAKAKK
ZTA counter – counter-screen for EBNA-1 inhibitors: inhibitors of Epstein-Barr virus ZTA; P03206; ZTA-DNA binding, fluorescence polarization; inhibition, % at 11 µM; actives 0.15% (n = 320,000); in the data active = inhibition above about 33%
Target sequence (P03206 whole entry, looked up): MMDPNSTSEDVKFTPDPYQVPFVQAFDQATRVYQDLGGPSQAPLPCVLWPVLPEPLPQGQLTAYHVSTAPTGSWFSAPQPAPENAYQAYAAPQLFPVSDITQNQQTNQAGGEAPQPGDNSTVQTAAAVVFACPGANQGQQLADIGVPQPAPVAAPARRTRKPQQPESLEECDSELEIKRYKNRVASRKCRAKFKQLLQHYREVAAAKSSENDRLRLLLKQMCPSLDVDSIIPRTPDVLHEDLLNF
EBNA-1 inhibitor – EBNA-1 DNA-binding inhibitors, primary screen, biochemical, fluorescence polarization | inhibition, % at 14.8 µM | actives 0.34% (n = 300,000); in the data active = inhibition above about 28%
core dimer inh – inhibitors of HCV core protein dimerization, primary screen, biochemical, TR-FRET, high-throughput | TR-FRET GST/Flag-core106 dimerization, 1536-well | inhibition, % at 5 µM | actives 0.33% (n = 300,000) | AID 1899, 2009;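 active = inhibition above the mean of all tested compounds plus 3 SD, set per screening campaign, cut at about 45% in these data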
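test system = GST/Flag-tagged HCV core106 proteins | probe or stimulus = Eu donor and XL665 acceptor anti-tag antibodies | times = compound-protein-antibody incubation 4 h at 22.5 °C | signal = TR-FRET, excitation 340 nm, emission 617 and 671 nm | measure = percent inhibition of core106 dimerization signal | controls = wells lacking GST-core106 and wells with excess unlabelled core106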
Active calls of the source: *; / = not tested or not shown. This is a sample that favours compounds with a hit; in the whole collection about 1.9% have one here.

SMILES | NS3 helicase inh | PP1 inh | ZTA counter | EBNA-1 inhibitor | core dimer inh
COc1ccc2cc(C#N)c(NC(C)C)nc2c1 | 4 | 1 | -1 | -1 | -4
O=C(Nc1ccc(Br)cc1Cl)c1cnccn1 | 7 | 0 | 2 | -5 | 68*
O=C(CN1c2cccc3cccc(c23)S1(=O)=O)Nc1ccc(S(=O)(=O)N2CCOCC2)cc1 | 8 | 1 | 4 | 1 | 56*
O=C(NCc1ccccc1)c1onc(CSc2ccccc2)c1C(=O)NCC1CC1 | / | 16* | 11 | 14 | -14
CC(=O)Nc1cc(C(=O)OCC(=O)c2ccc(Cl)cc2Cl)ccc1C | -3 | -4 | -7 | -1 | 0
Cc1ccc(/C=c2\sc3nc(-c4ccco4)nn3c2=O)o1 | 25 | 2 | 1 | -4 | 62*
CC(C)N1CCc2c(sc(NC(=O)c3ccc(S(=O)(=O)N4CCc5ccccc54)cc3)c2C(N)=O)C1 | -85 | 17* | -12 | 8 | -10
NNC(=O)c1oc2nc(-c3cccs3)cc(-c3ccco3)c2c1N | -38 | 8 | 0 | -2 | -5
O=C(COc1ccc(F)cc1)Nc1cc(S(=O)(=O)N2CCCCC2)ccc1N1CCCCC1 | / | 16* | 7 | -2 | 18
CCCC(=O)NC(c1ccccc1)c1ccc2cccnc2c1O (stereo not given) | 18 | 3 | 16 | -8 | 8
Nc1ccc(N2CCCCC2)c2nonc12 | 2 | 17* | 57* | -14 | 4
CCc1ccc2[nH]c3nc(N/N=C/c4ccc(O)cc4O)nnc3c2c1 | -49 | 17* | -11 | -7 | 9
Cc1cc(N2C(=O)C(O)=C(C(=O)c3cc4ccccc4o3)C2c2ccc(Cl)cc2)no1 (stereo not given) | 32 | 29* | 16 | -2 | -4
Cc1sccc1C1C(C#N)=C(N)SC(N)=C1C#N | 16 | -2 | 3 | 9 | 60*
CC1C/C(=C/c2cccs2)C(=O)/C(=C/c2cccs2)C1 (stereo not given) | 32 | 1 | -2 | -4 | 33
CCc1nc(SCC(=O)Nc2ccc(N(C)C)cc2)c2ccccc2n1 | 0 | 0 | -4 | 1 | -1
Cc1ccc(S(=O)(=O)N2CCCCC2)cc1NC(=O)C1CCC1 | / | 0 | -4 | / | /
O=C(COc1ccc2ccccc2c1)Nc1ccc(S(=O)(=O)N2CCCCCC2)cc1 | -2 | 17* | -21 | 12 | 12
O=C(c1ccc2c(=O)n(Cc3ccccc3)c(=S)[nH]c2c1)N1CCOCC1 | -5 | 1 | -4 | 6 | 7
COc1c(Br)cc(/C=N/n2c(-c3ccccc3)n[nH]c2=S)c(O)c1Br | 8 | 2 | -14 | -7 | -9
Cc1nc2ccccc2nc(C)c1=NOCc1ccccc1Cl | -1 | -2 | 14 | 5 | 1
C=CCN1C(=O)/C(=C/c2ccsc2)SC1=S | 24 | -3 | 16 | -3 | 3
Cc1cccc2sc(NNC(=O)c3ccc(S(=O)(=O)N4CCc5ccccc5C4)cc3)nc12 | -4 | 16* | 19 | 0 | 37
CC1(C)Cc2c(C#N)c(N3CCN(C(=O)c4ccccc4)CC3)nc(-c3ccco3)c2CS1 | 23 | 16* | 16 | -1 | 87*
CCOc1ccc(-n2cc(C(=O)Nc3cccc(Cl)c3)c3cc(OC)c(OC)cc3c2=O)cc1 | -2 | -2 | 6 | -5 | 48*
SMILES | NS3 helicase inh | PP1 inh | ZTA counter | EBNA-1 inhibitor | core dimer inh
O=C1CN(C(=O)N[C@@H](Cc2ccccc2)C(=O)N[C@H](Cc2ccccc2)C(=O)O)c2ccccc2N1 | 2 | -2 | 10 | -7 | 0
Cc1cc(C)c2nc(NNC(=O)c3ccc(S(=O)(=O)N4CCCCC4)cc3)sc2c1 | 1 | 16* | -7 | 1 | 16
CC(=O)[C@H]1[C@@H]2C(=O)N(c3cccc(Cl)c3)C(=O)[C@@H]2[C@H]2c3ccccc3C=CN21 | 17 | 0 | 0 | -10 | 58*
O=C(/C=C/c1cc[n+](CC(=O)c2ccc3cccc4c3c2CC4)cc1)c1ccc2cccc3c2c1CC3 | -15 | 46* | 1 | -2 | 7
C=CCOc1cccc(C2C(C(=O)c3cc4ccccc4o3)=C(O)C(=O)N2c2cc(C)on2)c1 (stereo not given) | 32 | 28* | 12 | 19 | -1
N#Cc1sc2nc(-c3ccccc3)cc(-c3ccco3)c2c1N | 34 | 4 | 6 | 6 | 49*
CCCCN(c1ccccc1)S(=O)(=O)c1ccc2c(c1)CCN2C(=O)CCC(=O)O | 33 | -4 | 5 | -2 | 3
COc1ccc(NS(=O)(=O)c2ccc(NS(=O)(=O)c3cccc(C(=O)O)c3)cc2)cc1 | -1 | 2 | 5 | 3 | 11
O=c1c2c(-c3ccc([N+](=O)[O-])cc3)ccnc2[nH]n1-c1ccccc1 | 16 | 2 | -2 | -6 | -15
COc1ccc2nc(NC(=O)CSc3nnc(N)s3)sc2c1 | -4 | -2 | 5 | 37* | 33
CN(C(=O)Cn1c(=O)oc2cc(S(=O)(=O)N3CCCC3)ccc21)C1CCCCC1 | 19 | 1 | -20 | 0 | -13
COc1ccc(-c2nc3c(c(=O)[nH]c(=O)n3Cc3ccccc3)n2Cc2ccccc2)cc1 | 0 | 16* | 1 | 1 | 18
O=C(NC(NC(=S)Nc1cccc(Cl)c1)C(Cl)(Cl)Cl)OCc1ccccc1 (stereo not given) | 9 | 12 | -25 | 8 | -2
CCN(c1ccccc1)S(=O)(=O)c1ccc(C(=O)Nc2nnc(COC)o2)cc1 | 6 | 14 | 15 | -7 | 2
CCCN1C(=S)c2ccccc2C1c1ccccc1 (stereo not given) | -4 | 3 | 0 | 6 | 4
CCOc1ccccc1N1Cc2cc(C)c(C)cc2C1 | -5 | 15* | -15 | -7 | 67*
CCN(CC)c1ccc(C=Nc2ccccc2)c(O)c1 | 3 | -1 | 5 | 4 | 11
COc1ccc(Br)cc1/C=c1\sc2nc(-c3ccco3)nn2c1=O | / | 1 | 5 | 8 | 57*
CC(C)(C)NC(=O)CSc1nc(O)cc(=O)n1-c1ccccc1F | 6 | 2 | -1 | 5 | -5
Cc1ccccc1NC(=O)CN1C(=O)N/C(=C\c2ccc(N3CCOCC3)c(F)c2)C1=O | -12 | -5 | 7 | 56* | -3
CCN[C@H]1CN(CCCOC)S(=O)(=O)c2sc(S(N)(=O)=O)cc21 | / | -1 | -5 | 7 | 1
COc1ccc(C(C(=O)NC2CCCC2)N(C(=O)c2snc(-c3ccc(F)cc3)c2N)c2ccc(OC)cc2)cc1 (stereo not given) | -12 | 6 | 4 | 15 | 48*
CSCC(=O)N1CCc2ccc(NC(=O)c3ccccc3Cl)cc2C1 | -3 | 3 | -7 | -6 | -3
